Results taken from ChEMBL document CHEMBL1153517, “Synthesis and biological evaluation of imidazole thioacetanilides as novel non-nucleoside HIV-1 reverse transcriptase inhibitors” (Bioorg Med Chem, 2009).

Experiments:
[1] = test system: Human immunodeficiency virus 1; test: Antiviral activity against […] HIV1 bearing reverse transcriptase K103/Y181C mutation by MTT assay; format: functional, organism-based
[2] = test system: Human immunodeficiency virus 1; test: Antiviral activity against wild type HIV1 by MTT assay; format: functional, organism-based
[3] = Selectivity index, ratio of CC50 for human MT4 cells to EC50 for HIV1 3B; format: toxicity, cell-based; settings: for selectivity ratio: MT4 cells, read-out: Ratio CC50/EC50; for Ratio CC50/EC50: mt4
In short: (§1)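 Ratio of CC₅₀ to EC₅₀. Both come from a 5-day MTT assay in MT-4 cells, using parallel mock-infected wells and wells infected with the named virus strain (100–300 CCID₅₀), with serial fivefold compound dilutions in triplicate.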

[4] = test system: Human immunodeficiency virus 2; test: Antiviral activity against HIV2 ROD infected in human MT4 cells assessed as virus-induced cytopathic effect by MTT assay; format: functional, organism-based; settings: Human immunodeficiency virus 2, ISOLATE ROD
In short: (§2)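 MT-4 cells (exponentially growing, resuspended at 6 × 10⁵ cells/mL) are infected with HIV-1 IIIB or HIV-2 ROD stock at 100–300 CCID₅₀. Serial fivefold compound dilutions are added at the start, in triplicate wells. After 5 days, viability is read by MTT reduction at OD540, using the median OD of three wells. EC₅₀ is the concentration giving 50% protection from the viral cytopathic effect.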

[5] = Selectivity index, ratio of CC50 for human MT4 cells to EC50 for HIV2 ROD; format: toxicity, cell-based; settings: for selectivity ratio: MT4 cells, read-out: Ratio CC50/EC50; for Ratio CC50/EC50: mt4; in short: as §1
[6] = Cytotoxicity against human MT4 cells by MTT assay; format: cell-based
In short: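 Mock-infected MT-4 cells (6 × 10⁵ cells/mL) are run in parallel triplicate wells with serial fivefold compound dilutions and culture medium in place of virus. After 5 days, MTT formazan is read at OD540, using the median OD of three wells. CC₅₀ is the concentration that cuts absorbance of the mock-infected control by 50%.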

[7] = test system: Human immunodeficiency virus 1; test: Antiviral activity against HIV1 3B infected in human MT4 cells assessed as virus-induced cytopathic effect by MTT assay; format: functional, organism-based; settings: Human immunodeficiency virus 1, 3B; in short: as §2

Cc1ccc(NC(=O)CSc2nnc(C)n2-c2ccccc2)c(Br)c1
EC50 [1]: 1.3 µM
EC50 [2]: 0.1 µM

Cc1cc(C)c(-n2nnnc2SCC(=O)Nc2ccccc2Cl)c(C)c1
IC50 [2]: 0.005 µM

Cc1ccccc1NC(=O)CSc1nccn1-c1ccc(Cl)cc1
selectivity ratio [3]: 5
EC50 [4]: > 160 µM
selectivity ratio [5]: < 1
CC50 [6]: 160 µM
EC50 [7]: 35.4 µM

O=C(CSc1nccn1-c1ccc(Cl)cc1)Nc1ccccc1Cl
Ratio CC50/EC50 [3]: Not Active
EC50 [4]: > 330 µM
Ratio CC50/EC50 [5]: Not Active
CC50 [6]: > 330 µM
EC50 [7]: ≥ 11.7 µM

Cc1ccccc1NC(=O)CSc1nccn1-c1cccc2ccccc12
selectivity ratio [3]: 14
EC50 [4]: > 34.6 µM
selectivity ratio [5]: < 1
CC50 [6]: 34.6 µM
EC50 [7]: 2.46 µM

O=C(CSc1nccn1-c1cccc2ccccc12)Nc1ccccc1F
selectivity ratio [3]: 20
EC50 [4]: > 34.7 µM
selectivity ratio [5]: < 1
CC50 [6]: 34.7 µM
EC50 [7]: 1.78 µM

Cc1ccc(NC(=O)CSc2nccn2-c2cccc3ccccc23)c(Br)c1
selectivity ratio [3]: 40
EC50 [4]: > 29.4 µM
selectivity ratio [5]: < 1
CC50 [6]: 29.4 µM
EC50 [7]: 0.73 µM

COc1ccc(-n2ccnc2SCC(=O)Nc2ccccc2C)cc1
selectivity ratio [3]: > 2
EC50 [4]: > 354 µM
Ratio CC50/EC50 [5]: Not Active
CC50 [6]: > 354 µM
EC50 [7]: 155 µM

O=C(CSc1nccn1-c1ccc(Cl)cc1)Nc1ccccc1Br
selectivity ratio [3]: > 19
EC50 [4]: > 296 µM
Ratio CC50/EC50 [5]: Not Active
CC50 [6]: > 300 µM
EC50 [7]: 15.8 µM

Cc1ccc(-n2ccnc2SCC(=O)Nc2ccccc2C)cc1
selectivity ratio [3]: 5
EC50 [4]: > 147 µM
selectivity ratio [5]: < 1
CC50 [6]: 147 µM
EC50 [7]: 30.9 µM

O=C(CSc1nccn1-c1ccc(Cl)cc1)Nc1ccccc1[N+](=O)[O-]
selectivity ratio [3]: > 66
EC50 [4]: > 321 µM
Ratio CC50/EC50 [5]: Not Active
CC50 [6]: > 321 µM
EC50 [7]: 4.86 µM

COc1ccc(-n2ccnc2SCC(=O)Nc2ccccc2[N+](=O)[O-])cc1
selectivity ratio [3]: > 9
EC50 [4]: > 161 µM
selectivity ratio [5]: < 1
CC50 [6]: 161 µM
EC50 [7]: 17.9 µM

Cc1ccc(-n2ccnc2SCC(=O)Nc2ccc(C)cc2Br)cc1
selectivity ratio [3]: 66
EC50 [4]: > 80.8 µM
selectivity ratio [5]: < 1
CC50 [6]: 80.8 µM
EC50 [7]: > 80.8 µM

Cc1ccc(-n2ccnc2SCC(=O)Nc2ccccc2F)cc1
selectivity ratio [3]: < 1
EC50 [4]: > 37.9 µM
selectivity ratio [5]: < 1
CC50 [6]: 37.9 µM
EC50 [7]: > 37.9 µM

Cc1ccc(-n2ccnc2SCC(=O)Nc2ccccc2Cl)cc1
selectivity ratio [3]: 7
EC50 [4]: > 33.7 µM
selectivity ratio [5]: < 1
CC50 [6]: 33.7 µM
EC50 [7]: 4.97 µM

O=C(CSc1nccn1-c1cccc2ccccc12)Nc1ccccc1Cl
selectivity ratio [3]: 170
EC50 [4]: > 35.2 µM
selectivity ratio [5]: < 1
CC50 [6]: 35.2 µM
EC50 [7]: 0.2 µM

O=C(CSc1nccn1-c1cccc2ccccc12)Nc1ccccc1[N+](=O)[O-]
selectivity ratio [3]: 162
EC50 [4]: > 28.8 µM
selectivity ratio [5]: < 1
CC50 [6]: 28.8 µM
EC50 [7]: 0.18 µM

COc1ccc(-n2ccnc2SCC(=O)Nc2ccccc2F)cc1
Ratio CC50/EC50 [3]: Not Active
EC50 [4]: > 42 µM
Ratio CC50/EC50 [5]: Not Active
CC50 [6]: ≥ 42 µM
EC50 [7]: > 42 µM

COc1ccc(-n2ccnc2SCC(=O)Nc2ccccc2Br)cc1
EC50 [4]: > 299 µM
Ratio CC50/EC50 [5]: Not Active
CC50 [6]: > 299 µM
EC50 [7]: ≥ 18.4 µM

Cc1ccc(-n2ccnc2SCC(=O)Nc2ccccc2Br)cc1
selectivity ratio [3]: 8
EC50 [4]: > 39.3 µM
selectivity ratio [5]: < 1
CC50 [6]: 39.3 µM
EC50 [7]: 5.15 µM

Cc1ccc(-n2ccnc2SCC(=O)Nc2ccccc2[N+](=O)[O-])cc1
selectivity ratio [3]: 126
EC50 [4]: > 131 µM
selectivity ratio [5]: < 1
CC50 [6]: 131 µM
EC50 [7]: 1.03 µM

O=C(CSc1nccn1-c1ccc(Cl)cc1)Nc1ccccc1F
selectivity ratio [3]: > 8
EC50 [4]: > 345 µM
Ratio CC50/EC50 [5]: Not Active
CC50 [6]: > 345 µM
EC50 [7]: 43.8 µM

Cc1ccc(NC(=O)CSc2nccn2-c2ccc(Cl)cc2)c(Br)c1
selectivity ratio [3]: 64
EC50 [4]: > 204 µM
selectivity ratio [5]: < 1
CC50 [6]: 221 µM
EC50 [7]: ≥ 55.2 µM

O=C(CSc1nccn1-c1cccc2ccccc12)Nc1ccccc1Br
selectivity ratio [3]: 48
EC50 [4]: > 30.5 µM
selectivity ratio [5]: < 1
CC50 [6]: 30.5 µM
EC50 [7]: 0.64 µM

COc1ccc(-n2ccnc2SCC(=O)Nc2ccccc2Cl)cc1
selectivity ratio [3]: > 10
EC50 [4]: > 334 µM
Ratio CC50/EC50 [5]: Not Active
CC50 [6]: > 334 µM
EC50 [7]: 32.3 µM

COc1ccc(-n2ccnc2SCC(=O)Nc2ccc(C)cc2Br)cc1
selectivity ratio [3]: < 1
EC50 [4]: > 25.8 µM
selectivity ratio [5]: < 1
CC50 [6]: 25.8 µM
EC50 [7]: > 25.8 µM

CC(C)Nc1cccnc1N1CCN(C(=O)c2cc3cc(NS(C)(=O)=O)ccc3[nH]2)CC1 [DELAVIRDINE]
selectivity ratio [3]: > 12
CC50 [6]: > 3.83 µM

O=C1Nc2ccc(Cl)cc2[C@@](C#CC2CC2)(C(F)(F)F)O1 [EFAVIRENZ]
selectivity ratio [3]: > 1430
CC50 [6]: > 6.34 µM

Cc1ccnc2c1NC(=O)c1cccnc1N2C1CC1 [NEVIRAPINE]
CC50 [6]: > 15 µM

Cc1cn([C@H]2C[C@H](N=[N+]=[N-])[C@@H](CO)O2)c(=O)[nH]c1=O [ZIDOVUDINE]
selectivity ratio [3]: > 6190
CC50 [6]: > 93.5 µM
